Results from ChEMBL document CHEMBL2169817, “Development of novel bisphosphonate prodrugs of doxorubicin for targeting bone metastases that are cleaved pH dependently or by cathepsin B: synthesis, cleavage properties, and binding properties to hydroxyapatite as well as bone matrix” (J Med Chem, 2012).
Calls of active or inactive are those of the source. The calls are words filed in the database; no cut-off is given here.

Legend:
Mus musculus [1] = experiment: Toxicity in Balb/c nude mouse assessed as mortality at 24 mg/kg, iv of doxorubicin equivalents administered once a week on days 7, 14 and 21 measured 13 days post-last dose; type: organism-based; parameters: dose 24 mg/kg, route intravenous; conditions: in vivo, 312 h
In short: (§1)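 Female Balb/C nude mice, five weeks old, about 20 g, three per group. Prodrug dissolved at 3.4 mM in sterile 10 mM sodium phosphate/sodium chloride buffer, pH 7.4. Given i.v. once weekly for three weeks at 8, 16 or 24 mg/kg doxorubicin equivalents. Behaviour and welfare checked daily, body weight every two days, observation over four weeks.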

Plasma [2] = experiment: Stability in human plasma assessed as anthracycline derivative formation over 6 hrs by HPLC analysis; type: ADME, cell-free
In short: (§2)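 Prodrug stock (3 mM in 10 mM sodium phosphate, 0.15 M NaCl, pH 7.4) added to EDTA-anticoagulated plasma from healthy volunteers, final 600 μM. Incubated at 37 °C for 0, 0.5, 1, 3 and 6 h. Samples centrifuged; supernatant analysed by C18 RP-HPLC with detection at 495 nm.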

Mus musculus [3] = experiment: Toxicity in Balb/c nude mouse assessed as weight loss at 8 mg/kg, iv of doxorubicin equivalents administered once a week on days 0, 7 and 14 measured after 1 week; type: organism-based; parameters: dose 8 mg/kg, route intravenous; conditions: in vivo, 168 h; in short: as §1
[4] = Half life of the compound at pH 5.5 at 600 uM by HPLC analysis; type: physicochemical
In short: (§3)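 Prodrug at a final 2.4 mM in 4 mM sodium phosphate, 150 mM NaCl (pH 7.4), brought to pH 5.5 with 50 mM sodium acetate (pH 4.5). Held at room temperature; samples diluted to 600 μM and analysed by isocratic C18 HPLC (30% CH₃CN/10 mM phosphate pH 7.8) at 5–300 min.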

Hydroxyapatite [5] = experiment: Binding affinity to bone mineral hydroxyapatite at pH 6 at 300 uM after 1 hr by photometric analysis
In short: (§4)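 Compound diluted to 300 μM (checked by absorbance at 495 nm, ε 10650 M⁻¹ cm⁻¹) in 4 mM sodium phosphate, 150 mM NaCl at pH 6.0 or 7.4. Hydroxyapatite (30 equiv) added, stirred at 37 °C. Parallel solution without HA as control. Centrifuged at 0–6 h and 20 h; supernatant A495 read. Mean of three measurements. % bound = (conc without HA − conc with HA)/conc without HA × 100.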

Bos taurus = species: Bos taurus; experiment: Binding affinity to bovine bone matrix at pH 7.4 at 300 uM after 4 hrs by spectrophotometric analysis
In short: (§5)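 Cortical bovine backbone bone cut into 6×4×1 mm pieces, washed with water and absolute ethanol, dried. About 50 mg bone stirred at 37 °C with 300 μM prodrug in 4 mM Na₂HPO₄, 150 mM NaCl, pH 6.0 or 7.4. Control without bone. Centrifuged, supernatant A495 read. % bound = (conc without bone − conc with bone)/conc without bone × 100.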

[6] = Binding affinity to bovine bone matrix at pH 6 at 300 uM after 4 hrs by spectrophotometric analysis; type: ADME, Bos taurus; conditions: cattle, pH 6, 4 h; in short: as §5
[7] = Prodrug conversion assessed as doxorubicin formation at pH 5.5 at 600 uM by HPLC analysis; type: physicochemical; conditions: pH 5.5, 600 µM; TDE = time-dependent effect; in short: as §3
Hydroxyapatite [8] = experiment: Binding affinity to bone mineral hydroxyapatite at pH 7.4 at 300 uM after 1 hr by photometric analysis; in short: as §4
Mus musculus [9] = experiment: Toxicity in Balb/c nude mouse assessed as adverse effects at 24 mg/kg, iv of doxorubicin equivalents administered once a week on days 7, 14 and 21; type: organism-based; parameters: dose 24 mg/kg, route intravenous; conditions: in vivo; in short: as §1
Mus musculus [10] = experiment: Toxicity in Balb/c nude mouse assessed as adverse effects at 8 mg/kg, iv of doxorubicin equivalents administered once a week on days 0, 7 and 14 measured after 1 week; type: organism-based; parameters: dose 8 mg/kg, route intravenous; conditions: in vivo, 168 h; in short: as §1
Hydroxyapatite [11] = experiment: Binding affinity to bone mineral hydroxyapatite at pH 7.4 at 300 uM after 5 hrs by photometric analysis; in short: as §4
Mus musculus [12] = experiment: Toxicity in Balb/c nude mouse assessed as change in body weight at 24 mg/kg, iv of doxorubicin equivalents administered once a week on days 7, 14 and 21; type: organism-based; parameters: dose 24 mg/kg, route intravenous; conditions: in vivo; in short: as §1
Plasma [13] = experiment: Stability in human plasma assessed as doxorubicin formation over 6 hrs by HPLC analysis; type: ADME, cell-free; in short: as §2
Mus musculus [14] = experiment: Toxicity in Balb/c nude mouse assessed as anemia at 24 mg/kg, iv of doxorubicin equivalents administered once a week on days 7, 14 and 21 measured 13 days post-last dose; type: organism-based; parameters: dose 24 mg/kg, route intravenous; conditions: in vivo, 312 h; in short: as §1
Mus musculus [15] = experiment: Toxicity in Balb/c nude mouse assessed as adverse effects at 16 mg/kg, iv of doxorubicin equivalents administered once a week on days 7, 14 and 21; type: organism-based; parameters: dose 16 mg/kg, route intravenous; conditions: in vivo; in short: as §1
[16] = Toxicity in iv dosed Balb/c nude mouse administered as doxorubicin equivalents once a week for 3 weeks; type: organism-based; conditions: in vivo; in short: as §1
[17] = Prodrug conversion assessed as doxorubicin formation after 120 mins by HPLC analysis at pH 5 in presence of cathepsin B; type: physicochemical; conditions: pH 5, 2 h
In short: (§6)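 Prodrug stock (1.5 mM) mixed with human liver cathepsin B (0.4 mg/mL, 23.8 U/mg) in 50 mM sodium acetate, 100 mM NaCl, 4 mM EDTA, 8 mM L-cysteine at pH 5.0 or 6.0. Incubated at 37 °C. Aliquots taken at 5–120 min and analysed by gradient C18 RP-HPLC. Control at pH 5.0 omitted the enzyme.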

Mus musculus [18] = experiment: Toxicity in Balb/c nude mouse assessed as mortality at 24 mg/kg, iv of doxorubicin equivalents measured on day 7; type: organism-based; parameters: dose 24 mg/kg, route intravenous; conditions: in vivo; in short: as §1
Hydroxyapatite [19] = experiment: Binding affinity to bone mineral hydroxyapatite at pH 6 at 300 uM up to 24 hrs by photometric analysis; in short: as §4
[20] = Prodrug conversion assessed as doxorubicin formation after 40 mins by HPLC analysis at pH 6 in presence of cathepsin B; type: physicochemical; conditions: pH 6, 40 min; in short: as §6
[21] = Half life of the compound by HPLC analysis at pH 5 in presence of cathepsin B; type: physicochemical; in short: as §6
[22] = Prodrug conversion assessed as doxorubicin formation by HPLC analysis at pH 5 in presence of cathepsin B; type: physicochemical; in short: as §6
[23] = […] by HPLC analysis at pH 5 in absence of cathepsin B; type: physicochemical; conditions: buffer
Mus musculus [24] = experiment: Toxicity in Balb/c nude mouse assessed as mortality at 16 mg/kg, iv of doxorubicin equivalents measured on day 7; type: organism-based; parameters: dose 16 mg/kg, route intravenous; conditions: in vivo; in short: as §1
Hydroxyapatite [25] = experiment: Binding affinity to bone mineral hydroxyapatite at pH 7.4 at 300 uM after 24 hrs by photometric analysis
Hydroxyapatite [26] = experiment: Binding affinity to bone mineral hydroxyapatite at pH 6 at 300 uM by photometric analysis
In short: (§7)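 Test compound at 300 μM in 4 mM sodium phosphate with 150 mM NaCl, at pH 6.0 or pH 7.4, concentration checked by absorbance at 495 nm. Hydroxyapatite powder (30 equiv) added, stirred, incubated at 37 °C, with a matching sample without hydroxyapatite as control. Centrifuged at 0–6 h and 20 h. Supernatant A495 read (ε 10650 M⁻¹ cm⁻¹). % bound = (no-HA − HA conc)/no-HA conc × 100. Mean of three measurements.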

Hydroxyapatite [27] = experiment: Binding affinity to bone mineral hydroxyapatite at pH 7.4 at 300 uM by photometric analysis; in short: as §7

SMILES	Activity (Mus musculus [3])	Activity (Hydroxyapatite [5]) [%]	Activity (Bos taurus)	Activity [6]	Activity (Hydroxyapatite [8]) [%]	Activity (Mus musculus [10])	Activity (Hydroxyapatite [11]) [%]	MTD at 504 h [16] [mg/kg]	Drug metabolism [22]	further results
COc1cccc2c1C(=O)c1c(O)c3c(c(O)c1C2=O)C[C@@](O)(/C(CO)=N/NC(=O)CCCCCN1C(=O)CC(SCCCSCC(P(=O)(O)O)P(=O)(O)O)C1=O)C[C@@H]3O[C@H]1C[C@H](N)[C@H](O)[C@H](C)O1.Cl.N.N.N.N (some centres not stated)	Non-toxic	65	50%	80%	50	Non-toxic	80	24		Activity (Mus musculus [1]): Toxic; Drug metabolism (Plasma [2]): Active; half-life at 600 µM [4]: 2.5 h; Drug metabolism [7]: tde; Activity (Mus musculus [9]): Non-toxic; Activity (Mus musculus [12]): Non-toxic; Drug metabolism (Plasma [13]): Active; Activity (Mus musculus [14]): Toxic; Activity (Mus musculus [15]): Non-toxic
COc1cccc2c1C(=O)c1c(O)c3c(c(O)c1C2=O)C[C@@](O)(C(=O)CO)C[C@@H]3O[C@H]1C[C@H](NC(=O)OCc2ccc(NC(=O)[C@H](C)NC(=O)[C@@H](NC(=O)CCCCCN3C(=O)CC(SCCCSCC(P(=O)(O)O)P(=O)(O)O)C3=O)C(C)C)cc2)[C@H](O)[C@H](C)O1.N.N.N.N (some centres not stated)	Non-toxic	65	50%	80%	50	Non-toxic	90	8	Active	Drug metabolism [17]: Active; Stability (Plasma [2]): Stable; Activity (Mus musculus [18]): Toxic; Activity (Hydroxyapatite [19]): 90%; Drug metabolism [20]: Active; half-life [21]: 0.75 h; Stability [23]: Stable; Stability (Plasma [13]): Stable; Activity (Mus musculus [24]): Toxic; Activity (Hydroxyapatite [25]): 100%
COc1cccc2c1C(=O)c1c(O)c3c(c(O)c1C2=O)C[C@@](O)(C(=O)CO)C[C@@H]3O[C@H]1C[C@H](NC(=O)OCc2ccc(NC(=O)[C@H](CCCCN)NC(=O)[C@H](Cc3ccccc3)NC(=O)CCCCCN3C(=O)CC(SCCCSCC(P(=O)([O-])[O-])P(=O)([O-])[O-])C3=O)cc2)[C@H](O)[C@H](C)O1.O=C(O)C(F)(F)F.[Na+].[Na+].[Na+].[Na+] (some centres not stated)									Active	
COc1cccc2c1C(=O)c1c(O)c3c(c(O)c1C2=O)C[C@@](O)(C(=O)CO)C[C@@H]3O[C@H]1C[C@H](N)[C@H](O)[C@H](C)O1 [DOXORUBICIN]			inactive	Not Active				8		Activity (Hydroxyapatite [26]): inactive; Activity (Hydroxyapatite [27]): inactive
